Calls of active or inactive are those of the source.
How the values were obtained:
Mus musculus [1] = species on record: Mus musculus; assay: Anticonvulsant activity in mouse assessed as protection against maximal electroshock-induced seizures; assay type: functional
[2] = Toxicity in mouse; assay type: organism-based; settings: in vivo
Method in brief: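 Toxicity in mice from the NINCDS screens, expressed as TD50: dose toxic in 50% of screens, in mg/kg.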

Mus musculus [3] = assay: Anticonvulsant activity in mouse assessed as protection against subcutaneous pentylenetetrazole-induced seizures; assay type: functional; settings: sc
Method in brief: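 Mice screened in the NINCDS program for subcutaneous metrazole (pentylenetetrazole) seizure threshold (scMet) protection; ED50 taken as dose effective in 50% of test animals, in mg/kg.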

With `CCN(CC)CCN1C(=O)NC(C)(C)C1=O` the Activity (Mus musculus [1]) was “inactive”.

For `CCN(CC)CCN1C(=O)N(CCN(CC)CC)C(c2ccccc2)(c2ccccc2)C1=O`, the Activity (Mus musculus [1]) was “inactive”.

In the case of `CC1(C)OC(=O)N(C(C)(C)C)C1=O`, the Activity (Mus musculus [1]) is reported as “inactive”.

In the case of `CC(=O)N1C(=O)N(C(C)(C)C)C(=O)C1(C)C`, the TD50 [2] is reported as at most 30 mg/kg.

In the case of `CC1(C)NC(=O)N(C23CC4CC(CC(C4)C2)C3)C1=O`, the Activity (Mus musculus [1]) is reported as “inactive”.

With `CN1C(=O)N(C(C)(C)C)C(=O)C1(C)C` the Activity (Mus musculus [1]) was “inactive”.

In the case of `Cc1ccc(S(=O)(=O)N2C(=O)NC(C)(C)C2=O)cc1`, the Activity (Mus musculus [1]) is reported as “inactive”.

`CC1(C)NC(=O)N(C(C)(C)C)C1=O` gave an ED50 (Mus musculus [3]) of 130 mg/kg and a TD50 [2] of 343 mg/kg.

`CCN(CC)CCN1C(=O)NC(c2ccccc2)(c2ccccc2)C1=O` gave an ED50 (Mus musculus [1]) of 80 mg/kg.
